Results published in PubChem BioAssay AID492981 (Johns Hopkins Ion Channel Center, 2010).
Inconclusive results are not listed. Calls of active or inactive are those of the source.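 The calls were made as follows: active = compound whose replicate-averaged normalized fluorescence ratio fell more than 5 SD below the agonist-stimulated control mean; inactive = the rest, inconclusive results apart.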

target: Short transient receptor potential channel 6 (Mus musculus) (UniProt Q61143); assay: mouse TRPC6 channel blockers, analog testing – HEK293 cells, membrane potential dye, single concentration, selectivity assay for selective TRPC4 inhibitor project, SAR follow-up (AID 492981); conditions: membrane potential dye fluorescence, at 10 µM, stronger effect = higher value
Sequence (Q61143 whole entry, looked up): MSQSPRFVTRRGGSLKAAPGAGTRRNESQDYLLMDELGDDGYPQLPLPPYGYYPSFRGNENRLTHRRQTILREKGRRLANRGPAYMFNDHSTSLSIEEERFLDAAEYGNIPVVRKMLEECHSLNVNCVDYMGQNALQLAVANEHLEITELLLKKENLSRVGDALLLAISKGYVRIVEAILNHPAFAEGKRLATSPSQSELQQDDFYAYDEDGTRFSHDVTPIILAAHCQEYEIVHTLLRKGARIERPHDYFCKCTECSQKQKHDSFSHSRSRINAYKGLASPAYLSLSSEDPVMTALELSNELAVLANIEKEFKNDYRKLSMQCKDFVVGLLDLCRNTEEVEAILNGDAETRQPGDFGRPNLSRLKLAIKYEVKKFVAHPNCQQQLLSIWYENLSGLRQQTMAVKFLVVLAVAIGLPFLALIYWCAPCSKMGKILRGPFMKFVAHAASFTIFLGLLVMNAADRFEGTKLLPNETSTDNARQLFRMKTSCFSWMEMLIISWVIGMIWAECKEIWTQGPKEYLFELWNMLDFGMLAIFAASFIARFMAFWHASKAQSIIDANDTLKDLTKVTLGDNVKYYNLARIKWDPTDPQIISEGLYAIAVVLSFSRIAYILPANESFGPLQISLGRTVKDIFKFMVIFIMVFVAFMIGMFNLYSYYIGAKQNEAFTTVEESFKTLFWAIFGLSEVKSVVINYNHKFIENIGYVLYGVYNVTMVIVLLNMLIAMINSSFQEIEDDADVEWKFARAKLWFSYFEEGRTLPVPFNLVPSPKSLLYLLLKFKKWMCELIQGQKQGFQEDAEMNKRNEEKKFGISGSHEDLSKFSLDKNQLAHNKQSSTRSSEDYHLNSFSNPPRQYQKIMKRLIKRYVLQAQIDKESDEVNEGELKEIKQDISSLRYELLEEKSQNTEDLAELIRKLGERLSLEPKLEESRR
How it was run: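 System: TRPC6-expressing HEK293 cells | Evaluation: Integrated fluorescence ratio inhibition versus positive controls | Probe or stimulus: ECmax acetylcholine | Repeats: Duplicate or more | Schedule: Dye loading 45 min at room temperature, compound preincubation 110 s | Detection: Membrane potential dye fluorescence, kinetic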

inhibition	SMILES
-27.6% (inactive)	Cc1ccnc(N2CCCC2)c1
2.24% (inactive)	c1ccc(-c2cc(N3CCCC3)nc3ccccc23)cc1
15.5% (inactive)	COc1ccc(N2CCN(c3cc(C)c4ccccc4n3)CC2)cc1
-9.81% (inactive)	Cc1ccnc(N2CCCCC2)n1
-2.93% (inactive)	Cc1ccnc(N2CCCCC2)c1
26.7%	Cc1cc(N2CCCC(O)C2)nc2ccccc12 (stereo not drawn)
13.6% (inactive)	CCc1ccc2nc(N3CCCCC3)cc(C)c2c1
3.23% (inactive)	Cc1cc(N2CCCCC2)nc2c(C)cccc12
22.2% (inactive)	COCCN(C)c1cc(C)c2ccccc2n1
3.78% (inactive)	Cc1cc(N2CCCCC2)nc2ccc(F)cc12
33.9% (inactive)	Cc1cc(N2CCCC2)nc2c(C)cccc12
57.9%	Cc1cc(N2CCCC2)nc2ccccc12
-6.71% (inactive)	Cc1ccnc(N2CCCC2)n1
44.8%	Cc1cc(N2CCC(N3CCOCC3)CC2)nc2ccccc12
18.1% (inactive)	Cc1cc(N(C)CCN(C)C)nc2ccccc12
11.5% (inactive)	FC(F)(F)c1cc(N2CCCC2)nc2ccccc12

inhibition	SMILES
2.35% (inactive)	Cc1cc(N2CCOCC2)nc2ccccc12
-6.62% (inactive)	FC(F)(F)c1cc(N2CCCCC2)nc2ccccc12
61.2%	Cc1cc(N2CCN(c3ccncc3)CC2)nc2ccccc12
37.5% (inactive)	Cc1ccc2nc(N3CCCCC3)cc(C)c2c1
11.7% (inactive)	COc1ccccc1N1CCN(c2cc(C)c3ccccc3n2)CC1
19.4% (inactive)	c1ccc(-c2cc(N3CCCCC3)nc3ccccc23)cc1
0.71% (inactive)	Cc1cc(N2CCN(c3ccccc3C#N)CC2)nc2ccccc12
13.6% (inactive)	Cc1cc(N2CCC(C)CC2)nc2ccccc12
47.6%	Cc1cc(N2CCC[C@@H]2C)nc2ccccc12
6.28% (inactive)	Cc1cc(N2CCN(c3ncccn3)CC2)nc2ccccc12
14.3% (inactive)	Cc1cc(N2CCN(CC3CCCO3)CC2)nc2ccccc12 (stereo not drawn)
9.79% (inactive)	CCN(CC)c1cc(C)c2ccccc2n1
16.4% (inactive)	Cc1cc(N2CC(C)CC(C)C2)nc2ccccc12 (stereo not drawn)
42.7%	Cc1cc(N2CCCCC2)nc2ccccc12
13.7% (inactive)	Cc1cc(N2CCOc3ccccc32)nc2ccccc12

SMILES	inhibition
Cc1cc(N2CCN(C)CC2)nc2ccccc12	2.9% (inactive)
Cc1cc(N2CCNCC2)nc2ccccc12	37.2%
